Source: ChEMBL document CHEMBL3351553 (J Med Chem, 2014)
≈ marks a conversion by molar mass, not a printed value.

What was measured:
[1] = test system: Staphylococcus aureus; assay: Antimicrobial activity against Staphylococcus aureus UAMS1 incubated for 16 hrs by CLSI based method; type: functional; details: UAMS1, 16 h
[2] = biological target: DNA gyrase (Staphylococcus aureus, UniProt P0A0K8+P20831); assay: Inhibition of Staphylococcus aureus DNA gyrase assessed as reduction in enzyme-catalyzed supercoiling of relaxed circular pBR322 DNA by agarose gel electrophoresis; type: protein-complex assay
Sequence of DNA gyrase (P0A0K8 whole entry): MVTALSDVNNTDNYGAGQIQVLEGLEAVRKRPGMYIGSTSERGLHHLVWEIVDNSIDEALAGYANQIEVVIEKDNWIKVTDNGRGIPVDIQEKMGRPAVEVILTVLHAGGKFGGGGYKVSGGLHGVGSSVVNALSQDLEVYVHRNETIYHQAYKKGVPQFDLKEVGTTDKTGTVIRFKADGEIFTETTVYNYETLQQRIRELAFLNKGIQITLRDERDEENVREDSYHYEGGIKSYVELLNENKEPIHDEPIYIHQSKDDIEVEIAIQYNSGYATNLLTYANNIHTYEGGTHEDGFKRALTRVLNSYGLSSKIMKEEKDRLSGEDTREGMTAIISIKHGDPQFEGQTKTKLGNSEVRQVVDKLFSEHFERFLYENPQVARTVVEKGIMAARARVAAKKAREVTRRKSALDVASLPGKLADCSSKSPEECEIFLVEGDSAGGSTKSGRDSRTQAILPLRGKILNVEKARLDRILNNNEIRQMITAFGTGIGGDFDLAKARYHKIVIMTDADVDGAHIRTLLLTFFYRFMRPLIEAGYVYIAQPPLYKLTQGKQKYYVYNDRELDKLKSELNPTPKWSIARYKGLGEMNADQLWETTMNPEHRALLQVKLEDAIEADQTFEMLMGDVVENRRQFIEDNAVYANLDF
Sequence of DNA gyrase (P20831 whole entry): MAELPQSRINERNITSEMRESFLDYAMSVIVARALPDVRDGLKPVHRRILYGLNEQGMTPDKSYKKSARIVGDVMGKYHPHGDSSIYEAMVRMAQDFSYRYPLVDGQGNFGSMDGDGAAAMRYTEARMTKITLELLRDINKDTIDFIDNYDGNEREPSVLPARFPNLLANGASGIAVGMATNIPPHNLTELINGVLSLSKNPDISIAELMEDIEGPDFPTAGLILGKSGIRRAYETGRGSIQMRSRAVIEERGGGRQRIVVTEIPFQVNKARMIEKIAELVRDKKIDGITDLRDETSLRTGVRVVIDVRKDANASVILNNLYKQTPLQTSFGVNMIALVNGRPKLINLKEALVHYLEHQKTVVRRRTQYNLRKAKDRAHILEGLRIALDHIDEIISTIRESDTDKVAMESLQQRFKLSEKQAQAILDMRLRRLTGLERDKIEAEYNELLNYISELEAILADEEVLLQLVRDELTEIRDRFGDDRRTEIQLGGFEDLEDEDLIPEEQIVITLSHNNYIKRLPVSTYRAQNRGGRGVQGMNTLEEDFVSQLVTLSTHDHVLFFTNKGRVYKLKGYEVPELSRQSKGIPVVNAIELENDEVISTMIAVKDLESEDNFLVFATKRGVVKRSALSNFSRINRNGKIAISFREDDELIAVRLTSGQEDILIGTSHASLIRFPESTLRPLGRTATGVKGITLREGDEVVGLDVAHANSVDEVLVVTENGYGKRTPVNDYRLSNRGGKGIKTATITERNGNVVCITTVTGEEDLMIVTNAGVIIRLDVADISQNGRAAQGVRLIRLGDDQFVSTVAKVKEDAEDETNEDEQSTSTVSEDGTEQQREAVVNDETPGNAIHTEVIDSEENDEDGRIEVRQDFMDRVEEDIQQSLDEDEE
Procedure, shortened: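 Recombinant S. aureus gyrase kit, 0.5 U enzyme, relaxed pBR322 (250 ng/μL) in 40 mM HEPES·KOH pH 7.6, 10 mM Mg acetate, 10 mM DTT, 2 mM ATP, 500 mM K glutamate, 0.5 mg/mL albumin; 37 °C, 30 min.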

[3] = Inhibition of Staphylococcus aureus topoisomerase 4 assessed as reduction in decatenation of kDNA at 100 to 500 uM by gel electrophoresis method
Procedure, shortened: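 Compounds were in DMSO, with water or DMSO as vehicle controls. Reactions were stopped with STEB plus chloroform:isoamyl alcohol and run on 1% agarose TAE gels stained with ethidium bromide. IC50 was taken from densitometry against reactions with and without enzyme.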

Compound: CC(C)(C)c1ccc(C(=O)N2CCC(C(O)(c3ccccc3)c3ccccc3)CC2)cc1
- MIC [1]: > 256 µg/mL
- IC50 [2]: 93 µM
- IC50 [3]: > 333 µM

Compound: CC(C)(C)c1cccc(CN2CCC(C(O)(c3ccccc3)c3ccccc3)CC2)c1
- MIC [1]: 32 µg/mL (≈ 77.4 µM)

Compound: COc1ccc(CCN2CCC(C(O)(c3ccccc3)c3ccccc3)CC2)cc1
- MIC [1]: > 256 µg/mL
- IC50 [2]: > 333 µM

Compound: CN(C)c1ccc(CCN2CCC(C(O)(c3ccccc3)c3ccccc3)CC2)cc1
- MIC [1]: > 256 µg/mL
- IC50 [2]: > 333 µM

Compound: CC1(c2ccc(CCN3CCC(C(O)(c4ccccc4)c4ccccc4)CC3)cc2)COC1
- MIC [1]: > 256 µg/mL
- IC50 [2]: > 333 µM

Compound: CC(C)(C)c1ccccc1CCN1CCC(C(O)(c2ccccc2)c2ccccc2)CC1
- MIC [1]: 16 µg/mL (≈ 37.4 µM)

Compound: OC(c1ccccc1)(c1ccccc1)C1CCN(CCc2ccc(Cl)cc2)CC1
- MIC [1]: 32 µg/mL (≈ 78.8 µM)
- IC50 [2]: 260 µM
- IC50 [3]: 267 µM

Compound: COC(=O)c1ccccc1CN1CCC(C(O)(c2ccccc2)c2ccccc2)CC1
- MIC [1]: > 256 µg/mL

Compound: OC(c1ccccc1)(c1ccccc1)C1CCN(Cc2cccc(F)c2)CC1
- MIC [1]: 128 µg/mL (≈ 341 µM)

Compound: OC(c1ccccc1)(c1ccccc1)C1CCN(Cc2ccccc2F)CC1
- MIC [1]: > 256 µg/mL

Compound: Oc1ccc(CN2CCC(C(O)(c3ccccc3)c3ccccc3)CC2)cc1
- MIC [1]: 128 µg/mL (≈ 343 µM)

Compound: CC(C)(C)c1ccc(C(O)CCCN2CCC(C(O)c3ccccc3)CC2)cc1 (stereo not drawn)
- MIC [1]: > 256 µg/mL
- IC50 [2]: > 333 µM

Compound: OC(CCCN1CCC(C(O)(c2ccccc2)c2ccccc2)CC1)c1ccc(F)cc1 (stereo not drawn)
- MIC [1]: 128 µg/mL (≈ 295 µM)
- IC50 [2]: > 500 µM
- IC50 [3]: > 333 µM

Compound: Cc1ccccc1CN1CCC(C(O)(c2ccccc2)c2ccccc2)CC1
- MIC [1]: 128 µg/mL (≈ 345 µM)

Compound: N#Cc1ccc(CN2CCC(C(O)(c3ccccc3)c3ccccc3)CC2)cc1
- MIC [1]: > 256 µg/mL

Compound: CC(C)(C)c1ccc([C@@H](O)CCCN2CCC(C(O)(c3ccccc3)c3ccccc3)CC2)cc1
- IC50 [3]: 100 µM

Compound: OC(c1ccccc1)(c1ccccc1)C1CCN(Cc2ccccc2-c2ccccc2)CC1
- MIC [1]: > 256 µg/mL

Compound: CC(C)(C)c1ccc(C(N)CCCN2CCC(C(O)(c3ccccc3)c3ccccc3)CC2)cc1 (stereo not drawn)
- MIC [1]: 16 µg/mL (≈ 34 µM)
- IC50 [3]: > 333 µM

Compound: OC(c1ccccc1)(c1ccccc1)C1CCN(Cc2cccc(-c3ccccc3)c2)CC1
- MIC [1]: 64 µg/mL (≈ 148 µM)

Compound: OC(c1ccccc1)(c1ccccc1)C1CCN(Cc2ccc(-c3ccoc3)cc2)CC1
- MIC [1]: 32 µg/mL (≈ 75.6 µM)

Compound: N#Cc1ccccc1CN1CCC(C(O)(c2ccccc2)c2ccccc2)CC1
- MIC [1]: > 256 µg/mL

Compound: OC(c1ccccc1)(c1ccccc1)C1CCN(Cc2ccc(-c3ccsc3)cc2)CC1
- MIC [1]: 16 µg/mL (≈ 36.4 µM)

Compound: CC(C)c1ccc(C(O)CCCN2CCC(C(O)(c3ccccc3)c3ccccc3)CC2)cc1 (stereo not drawn)
- MIC [1]: 32 µg/mL (≈ 69.9 µM)
- IC50 [3]: 273 µM

Compound: Oc1ccccc1CN1CCC(C(O)(c2ccccc2)c2ccccc2)CC1
- MIC [1]: 64 µg/mL (≈ 171 µM)

Compound: CC(C)(C)c1ccccc1CN1CCC(C(O)(c2ccccc2)c2ccccc2)CC1
- MIC [1]: > 256 µg/mL

Compound: OC(c1ccccc1)(c1ccccc1)C1CCN(CCc2ccc(-c3ccccc3)cc2)CC1
- MIC [1]: 8 µg/mL (≈ 17.9 µM)
- IC50 [2]: 80 µM
- IC50 [3]: 133 µM

Compound: CC(C)(C)c1ccc(C(O)CCN2CCC(C(O)(c3ccccc3)c3ccccc3)CC2)cc1 (stereo not drawn)
- MIC [1]: 8 µg/mL (≈ 17.5 µM)
- IC50 [2]: 133 µM
- IC50 [3]: 333 µM

Compound: O=C(O)c1ccc(CN2CCC(C(O)(c3ccccc3)c3ccccc3)CC2)cc1
- MIC [1]: > 256 µg/mL

Compound: Cc1ccc(C(O)CCCN2CCC(C(O)(c3ccccc3)c3ccccc3)CC2)cc1 (stereo not drawn)
- MIC [1]: 128 µg/mL (≈ 298 µM)
- IC50 [2]: > 500 µM
- IC50 [3]: > 333 µM

Compound: CC(C)(C)c1ccc(C(=O)CCCN2CCC(C(O)(c3ccccc3)c3ccccc3)CC2)cc1 [TERFENADONE]
- MIC [1]: 8 µg/mL (≈ 17 µM)
- IC50 [3]: 110 µM

Compound: CC(C)(C(=O)O)c1ccc(C(O)CCCN2CCC(C(O)(c3ccccc3)c3ccccc3)CC2)cc1 (stereo not drawn) [FEXOFENADINE]
- MIC [1]: > 256 µg/mL
- IC50 [2]: > 500 µM
- IC50 [3]: > 333 µM

Compound: OC(c1ccccc1)(c1ccccc1)C1CCN(CCc2ccc(F)cc2)CC1
- MIC [1]: 128 µg/mL (≈ 329 µM)
- IC50 [2]: > 333 µM

Compound: CC(C)(C)c1ccc(C(O)CN2CCC(C(O)(c3ccccc3)c3ccccc3)CC2)cc1 (stereo not drawn)
- MIC [1]: 16 µg/mL (≈ 36.1 µM)
- IC50 [3]: 100 µM

Compound: O=C(O)c1cccc(CN2CCC(C(O)(c3ccccc3)c3ccccc3)CC2)c1
- MIC [1]: > 256 µg/mL

Compound: OC(c1ccccc1)(c1ccccc1)C1CCN(Cc2ccccc2C(F)(F)F)CC1
- MIC [1]: > 256 µg/mL

Compound: COc1ccc(C(O)CCCN2CCC(C(O)(c3ccccc3)c3ccccc3)CC2)cc1 (stereo not drawn)
- MIC [1]: > 256 µg/mL
- IC50 [2]: > 500 µM
- IC50 [3]: > 333 µM

Compound: CC(C)(C)c1ccc(C(O)CCCN2CCC(Cc3ccccc3)CC2)cc1 (stereo not drawn)
- MIC [1]: > 256 µg/mL
- IC50 [2]: > 333 µM

Compound: CC(C)(C)c1ccc(C(O)CCCN2CCC(=C(c3ccccc3)c3ccccc3)CC2)cc1 (stereo not drawn)
- MIC [1]: > 256 µg/mL

Compound: OC(c1ccccc1)(c1ccccc1)C1CCN(Cc2ccc(-n3cccc3)cc2)CC1
- MIC [1]: 32 µg/mL (≈ 75.7 µM)

Compound: Cc1cccc(CN2CCC(C(O)(c3ccccc3)c3ccccc3)CC2)c1
- MIC [1]: 128 µg/mL (≈ 345 µM)

Compound: Nc1ccc(CCN2CCC(C(O)(c3ccccc3)c3ccccc3)CC2)cc1
- MIC [1]: > 256 µg/mL
- IC50 [2]: 93 µM
- IC50 [3]: > 333 µM

Compound: COC(=O)c1cccc(CN2CCC(C(O)(c3ccccc3)c3ccccc3)CC2)c1
- MIC [1]: > 256 µg/mL

Compound: N#Cc1cccc(CN2CCC(C(O)(c3ccccc3)c3ccccc3)CC2)c1
- MIC [1]: > 256 µg/mL

Compound: COC(=O)c1ccc(CN2CCC(C(O)(c3ccccc3)c3ccccc3)CC2)cc1
- MIC [1]: > 256 µg/mL

Compound: OC(CCCN1CCC(C(O)(c2ccccc2)c2ccccc2)CC1)c1ccc(Br)cc1 (stereo not drawn)
- MIC [1]: 32 µg/mL (≈ 64.7 µM)
- IC50 [2]: > 500 µM
- IC50 [3]: > 333 µM

Compound: OC(c1ccccc1)(c1ccccc1)C1CCN(Cc2ccc(C(F)(F)F)cc2)CC1
- MIC [1]: > 256 µg/mL

Compound: OC(CCCN1CCC(C(O)(c2ccccc2)c2ccccc2)CC1)c1ccc(-c2ccccc2)cc1 (stereo not drawn)
- MIC [1]: 8 µg/mL (≈ 16.3 µM)
- IC50 [2]: 13 µM
- IC50 [3]: 100 µM

Compound: OC(c1ccccc1)(c1ccccc1)C1CCN(CCc2ccc(-c3ccncc3)cc2)CC1
- MIC [1]: 32 µg/mL (≈ 71.3 µM)
- IC50 [2]: 93 µM
- IC50 [3]: 227 µM

Compound: Cc1ccc(CN2CCC(C(O)(c3ccccc3)c3ccccc3)CC2)cc1
- MIC [1]: 128 µg/mL (≈ 345 µM)

Compound: CC(C)(C)c1ccc(C(O)CCCN2CCN(C(c3ccccc3)c3ccccc3)CC2)cc1 (stereo not drawn) [TRENIZINE]
- MIC [1]: > 256 µg/mL

Compound: OC(c1ccccc1)(c1ccccc1)C1CCN(CCc2ccc(C(F)(F)F)cc2)CC1
- MIC [1]: 16 µg/mL (≈ 36.4 µM)
- IC50 [2]: 17 µM
- IC50 [3]: > 333 µM

Compound: OC(c1ccccc1)(c1ccccc1)C1CCN(CCc2ccc(-c3cccnc3)cc2)CC1
- MIC [1]: 32 µg/mL (≈ 71.3 µM)
- IC50 [2]: 250 µM
- IC50 [3]: 280 µM

Compound: CC(C)c1ccc(CN2CCC(C(O)(c3ccccc3)c3ccccc3)CC2)cc1
- MIC [1]: 32 µg/mL (≈ 80.1 µM)

Compound: CC(C)(C)c1ccc(CCN2CCC(C(O)(c3ccccc3)c3ccccc3)CC2)cc1
- MIC [1]: 8 µg/mL (≈ 18.7 µM)
- IC50 [2]: 93 µM
- IC50 [3]: 147 µM

Compound: CC(C)(C)c1ccc(OCCCN2CCC(C(O)(c3ccccc3)c3ccccc3)CC2)cc1
- IC50 [2]: 100 µM
- IC50 [3]: > 333 µM

Compound: OC(c1ccccc1)(c1ccccc1)C1CCN(Cc2cccc(C(F)(F)F)c2)CC1
- MIC [1]: > 256 µg/mL

Compound: COc1cccc(CN2CCC(C(O)(c3ccccc3)c3ccccc3)CC2)c1
- MIC [1]: 128 µg/mL (≈ 330 µM)

Compound: Oc1cccc(CN2CCC(C(O)(c3ccccc3)c3ccccc3)CC2)c1
- MIC [1]: > 256 µg/mL

Compound: CC(C)(C)c1ccc(CN2CCC(C(O)(c3ccccc3)c3ccccc3)CC2)cc1
- IC50 [2]: 90 µM
- IC50 [3]: 213 µM

Compound: CC(C)(C)c1ccc(C(O)CCCN2CCC(C(c3ccccc3)c3ccccc3)CC2)cc1 (stereo not drawn)
- MIC [1]: 8 µg/mL (≈ 17.6 µM)

Compound: O=C(O)c1ccccc1CN1CCC(C(O)(c2ccccc2)c2ccccc2)CC1
- MIC [1]: > 256 µg/mL

Compound: OC(c1ccccc1)(c1ccccc1)C1CCN(Cc2ccc(F)cc2)CC1
- MIC [1]: > 256 µg/mL

Compound: CC(C)(C)c1ccc(CCN2CCC(C(O)(c3ccccc3)c3ccccc3)CC2)cn1
- MIC [1]: 64 µg/mL (≈ 149 µM)
- IC50 [2]: > 333 µM

Compound: CC(C)(C)c1ccc([C@H](O)CCCN2CCC(C(O)(c3ccccc3)c3ccccc3)CC2)cc1 [R-TERFENADINE]
- IC50 [3]: 110 µM

Compound: OC(c1ccccc1)(c1ccccc1)C1CCN(Cc2ccc(-c3ccco3)cc2)CC1
- MIC [1]: 32 µg/mL (≈ 75.6 µM)

Compound: CC(C)(C)c1ccc(C(=O)CN2CCC(C(O)(c3ccccc3)c3ccccc3)CC2)cc1
- MIC [1]: > 256 µg/mL
- IC50 [3]: 247 µM

Compound: COc1ccccc1CN1CCC(C(O)(c2ccccc2)c2ccccc2)CC1
- MIC [1]: 128 µg/mL (≈ 330 µM)

Compound: COc1ccc(CN2CCC(C(O)(c3ccccc3)c3ccccc3)CC2)cc1
- MIC [1]: 128 µg/mL (≈ 330 µM)

Compound: OC(c1ccccc1)(c1ccccc1)C1CCN(Cc2ccc(-c3cccs3)cc2)CC1
- MIC [1]: 32 µg/mL (≈ 72.8 µM)
